The target of this test is T1, ENT1 (Mus musculus, UniProt Q9JIM1).
T1 sequence (Q9JIM1 1-460): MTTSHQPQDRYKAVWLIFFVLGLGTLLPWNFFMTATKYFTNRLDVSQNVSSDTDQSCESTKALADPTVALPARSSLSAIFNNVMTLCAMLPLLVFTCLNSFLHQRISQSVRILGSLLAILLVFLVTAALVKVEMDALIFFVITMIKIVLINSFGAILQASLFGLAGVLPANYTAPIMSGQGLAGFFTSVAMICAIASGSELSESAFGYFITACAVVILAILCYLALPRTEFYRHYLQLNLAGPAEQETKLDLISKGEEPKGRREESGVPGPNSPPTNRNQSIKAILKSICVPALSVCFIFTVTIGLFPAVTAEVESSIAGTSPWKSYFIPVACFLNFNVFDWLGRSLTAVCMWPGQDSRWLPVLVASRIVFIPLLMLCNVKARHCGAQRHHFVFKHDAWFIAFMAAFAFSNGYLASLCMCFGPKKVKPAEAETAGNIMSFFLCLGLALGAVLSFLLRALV
It counts as binding. The following applies: striatum; for Kd: read-out: KD (affinity). The method, boiled down:
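Striata from 12-month-old heterozygous zQ175 and WT littermate mice were homogenized in 50 mM Tris-HCl pH 7.4 with protease inhibitors, then membranes were pelleted at 100,000 g (45 min, 4°C) and washed twice. Membranes (0.2 mg protein/ml) were incubated with increasing [3H]NBTI in 50 mM Tris-HCl pH 7.4 with 2 I.U./ml adenosine deaminase. Unlabeled NBTI defined non-specific binding. Bound ligand was separated by rapid filtration and counted by scintillation. n = 8–10/group, means ± S.E.M.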

Here are results for 1 compound from PMC5102769 (Neurobiology of disease, 2016).

Like-named read-outs stand apart in the source and are kept apart here.

One may read the Kd as the equilibrium constant for the complex coming apart. For the compound `O=[N+]([O-])c1ccc(CSc2ncnc3c2ncn3[C@@H]2O[C@H](CO)[C@@H](O)[C@H]2O)cc1` [[^3H]NBTI, [^3H]-S-(4-Nitrobenzyl)-6-thioinosine], under “WT littermates of zQ175 mice”, the “Bmax (number of binding sites)” value is 0.27 ± 0.03 pmol/mg of protein and the Kd was determined as 0.11 ± 0.01 nM. For the setting “zQ175 mice (HET, 12-month old)”, the Kd was found to be 0.11 ± 0.03 nM and the “Bmax (number of binding sites)” value stood at 0.35 ± 0.02 pmol/mg protein.
